Data set [1] addresses 11-beta-hydroxysteroid dehydrogenase 1 (Homo sapiens, UniProt P28845). Briefly: Inhibition of human 11beta-HSD1 expressed in CHO-K1 cells using cortisone as substrate after 3 hrs by HTRF assay. It counts as cell-based. The procedure, abridged:
(§1)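 Cells overexpressing human or mouse 11β-HSD1 incubated with cortisone plus compound for 3 h; cortisol measured by HTRF. IC50 fitted from concentration-dependent inhibition curves; means ± SEM of triplicate experiments.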
(Time-resolved FRET reads energy transfer from a long-lived donor to a nearby acceptor.)

Data set [2] relates to Mus musculus. Briefly: Ex-vivo inhibition of 11betaHSD1 in C57BL/6 mouse fat at 20 mg/kg, po after 2 hrs by ELISA. Particulars: C57BL/6, 2 h; call rule not given here. It counts as functional. The procedure, abridged:
(§2)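 Normal mice dosed orally (1, 5, 10 or 20 mpk); 11β-HSD1 activity in fat tissue measured ex vivo 2 h post-dose.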
In general terms: An ELISA detects its analyte on a solid surface through an enzyme-linked reagent.

Data set [3] has as its target 11-beta-hydroxysteroid dehydrogenase 1 (Mus musculus, UniProt P50172). Put plainly: Inhibition of mouse 11beta-HSD1 expressed in CHO-K1 cells using cortisone as substrate after 3 hrs by HTRF assay. Type of data set: cell-based. The procedure, abridged:
as §1

The subject of data set [4] is Mus musculus. Put plainly: Ex-vivo inhibition of 11betaHSD1 in C57BL/6 mouse liver at 20 mg/kg, po after 2 hrs by ELISA. Type of data set: functional. Particulars: C57BL/6, Liver. A digest of the protocol:
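Normal mice given 20 mpk orally; liver tissue taken 2 h after dosing and 11β-HSD1 activity measured ex vivo as % inhibition relative to vehicle.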

The nature of data set [5]: Metabolic stability in rat liver microsomes assessed as compound remaining after 30 mins. It counts as ADME, Microsome. As to conditions: read-out: Stability. A digest of the protocol: (§3)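 Human and rat liver microsomes incubated with compound for 30 min; stability reported as percent parent compound remaining.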
(Microsomes from liver hold many membrane-bound enzymes, among them those of drug oxidation.)

Data set [6] is described as follows: Metabolic stability in human liver microsomes assessed as compound remaining after 30 mins. It counts as ADME, Microsome. Particulars: read-out: Stability. A digest of the protocol:
as §3

The nature of data set [7]: Terminal elimination half life in cynomolgus monkey at 10 mg/kg, po. It counts as ADME, organism-based, Macaca fascicularis. On the set-up: dose 10 mg/kg, route oral. As to conditions: in vivo, read-out: beta t1/2 (converted).
Data set [8] in a line: Metabolic stability in plasma at 10 uM after 30 mins. Type of data set: ADME, cell-free. Particulars: read-out: Stability. A digest of the protocol:
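Compound incubated in plasma for 30 min; stability given as percent remaining.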

A further data set concerns the target Cytochrome P450 3A4 (Homo sapiens, UniProt P08684). Briefly: Inhibition of CYP3A4 incubated for 20 mins prior to substrate addition measured after 20 mins by fluorimetric assay. Type of data set: ADME.
Another data set addresses Cytochrome P450 2C19 (Homo sapiens, UniProt P33261). Briefly: Inhibition of CYP2C19 incubated for 20 mins prior to substrate addition measured after 20 mins by fluorimetric assay. Type of data set: ADME.
For data set [9], the system named is Mus musculus. Briefly: Ex-vivo inhibition of 11betaHSD1 in po dosed C57BL/6 mouse fat after 2 hrs by ELISA. Type of data set: functional, organism-based. A digest of the protocol:
as §2

Data set [10] is described as follows: Oral bioavailability in Sprague-Dawley rat at 10 mg/kg. Particulars: in vivo. It counts as ADME, organism-based.
Data set [11] has as its system Mus musculus. Briefly: Ex-vivo inhibition of 11betaHSD1 in C57BL/6 mouse fat at 5 mg/kg, po after 2 hrs by ELISA. Type of data set: functional. As to conditions: C57BL/6, 2 h. A digest of the protocol: as §2
Data set [12] concerns Cynomolgus monkey. Briefly: Ex-vivo inhibition of 11beta-HSD1 in cynomolgus monkey abdominal fat at 10 mg/kg, po after 2 hrs by ELISA. It counts as functional. Particulars: Macaca fascicularis, Abdomen. A digest of the protocol:
(§4)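 Cynomolgus monkeys dosed orally at 10 mpk; 11β-HSD1 activity measured ex vivo in shoulder, inguinal and abdominal cavity fat at 2 h. Means, n = 2 monkeys per group, versus vehicle.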

The test system of data set [13] is Cynomolgus monkey. Put plainly: Ex-vivo inhibition of 11beta-HSD1 in cynomolgus monkey inguinal fat at 10 mg/kg, po after 2 hrs by ELISA. Type of data set: functional. As to conditions: Macaca fascicularis. The procedure, abridged:
as §4

A short description of data set [14]: Aqueous solubility of the compound. It counts as physicochemical. As to conditions: buffer.
A further data set addresses Cytochrome P450 2D6 (Homo sapiens, UniProt P10635). Put plainly: Inhibition of CYP2D6 incubated for 20 mins prior to substrate addition measured after 20 mins by fluorimetric assay. It counts as ADME.
Data set [15] is described as follows: Cmax in Sprague-Dawley rat at 10 mg/kg, po. Type of data set: ADME, organism-based. More on the design: dose 10 mg/kg, route oral. As to conditions: in vivo.
The target in data set [16] is T1, 11-beta-hydroxysteroid dehydrogenase type 2 (Homo sapiens) (UniProt P80365).
T1 sequence (whole entry): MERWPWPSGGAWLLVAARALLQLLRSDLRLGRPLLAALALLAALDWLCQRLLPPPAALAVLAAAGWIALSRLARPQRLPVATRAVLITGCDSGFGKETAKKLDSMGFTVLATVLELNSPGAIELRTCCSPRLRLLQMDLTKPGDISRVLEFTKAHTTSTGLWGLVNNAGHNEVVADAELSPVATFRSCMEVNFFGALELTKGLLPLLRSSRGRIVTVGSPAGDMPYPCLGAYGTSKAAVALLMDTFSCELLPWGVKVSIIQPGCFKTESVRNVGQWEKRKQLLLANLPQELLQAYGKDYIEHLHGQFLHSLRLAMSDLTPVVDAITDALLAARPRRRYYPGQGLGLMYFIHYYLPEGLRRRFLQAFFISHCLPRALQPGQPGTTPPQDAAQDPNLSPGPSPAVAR
Briefly: Inhibition of human 11beta-HSD2 expressed in HEK293 cells using […] as substrate at 10 uM after 24 hrs by HTRF assay. Type of data set: cell-based.

Data set [17] is described as follows: AUC in Sprague-Dawley rat at 10 mg/kg, po. Type of data set: ADME, organism-based. More on the design: dose 10 mg/kg, route oral. Particulars: plasma.
Data set [18] deals with Mus musculus. Briefly: Ex-vivo inhibition of 11betaHSD1 in C57BL/6 mouse fat at 1 mg/kg, po after 2 hrs by ELISA. It counts as functional. As to conditions: C57BL/6, 2 h. A digest of the protocol:
as §2

Data set [19] can be described thus: AUC in cynomolgus monkey at 10 mg/kg, po. More on the design: dose 10 mg/kg, route oral. It counts as ADME, organism-based, Macaca fascicularis. As to conditions: plasma.
Data set [20] has as its system Mus musculus. Briefly: Ex-vivo inhibition of 11betaHSD1 in C57BL/6 mouse fat at 10 mg/kg, po after 2 hrs by ELISA. Type of data set: functional. Particulars: C57BL/6, 2 h. The procedure, abridged:
as §2

In data set [21] the test system is Cynomolgus monkey. Briefly: Ex-vivo inhibition of 11beta-HSD1 in cynomolgus monkey shoulder fat at 10 mg/kg, po after 2 hrs by ELISA. As to conditions: Macaca fascicularis. Type of data set: functional. The procedure, abridged:
as §4

Data set [22] in a line: Clearance in Sprague-Dawley rat at 10 mg/kg, po. More on the design: dose 10 mg/kg, route oral. As to conditions: in vivo. Type of data set: ADME, organism-based.
Another data set has as its target Cytochrome P450 2C9 (Homo sapiens, UniProt P11712). Put plainly: Inhibition of CYP2C9. Type of data set: ADME.
Data set [23] in a line: Cmax in cynomolgus monkey at 10 mg/kg, po. Type of data set: ADME, organism-based, Macaca fascicularis. More on the design: dose 10 mg/kg, route oral. As to conditions: in vivo.
The next data set concerns the target T2, Cytochrome P450 1A2 (Homo sapiens, UniProt P05177).
T2 sequence (P05177 whole entry): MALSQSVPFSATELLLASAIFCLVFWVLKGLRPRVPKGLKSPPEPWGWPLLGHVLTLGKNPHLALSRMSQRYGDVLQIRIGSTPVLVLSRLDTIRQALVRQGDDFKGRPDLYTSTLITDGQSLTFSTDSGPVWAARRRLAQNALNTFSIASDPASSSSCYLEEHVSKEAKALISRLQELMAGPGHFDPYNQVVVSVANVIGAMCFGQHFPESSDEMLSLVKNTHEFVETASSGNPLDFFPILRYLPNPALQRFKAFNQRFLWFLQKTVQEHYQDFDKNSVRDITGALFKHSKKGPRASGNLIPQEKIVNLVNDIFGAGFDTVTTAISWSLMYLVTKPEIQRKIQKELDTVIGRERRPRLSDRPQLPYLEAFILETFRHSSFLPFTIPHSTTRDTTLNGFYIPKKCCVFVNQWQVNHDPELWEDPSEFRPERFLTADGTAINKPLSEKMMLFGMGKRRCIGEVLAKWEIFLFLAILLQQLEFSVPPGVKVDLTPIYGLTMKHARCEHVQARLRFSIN
Briefly: Inhibition of CYP1A2 incubated for 20 mins prior to substrate addition measured after 20 mins by fluorimetric assay. It counts as ADME.

Data set [24] can be described thus: Terminal elimination half life in Sprague-Dawley rat at 10 mg/kg, po. Type of data set: ADME, organism-based. More on the design: dose 10 mg/kg, route oral. Particulars: in vivo, read-out: beta t1/2 (converted).

We go through eight compounds from ChEMBL document CHEMBL2034946, “Synthesis and biological evaluation of cyclic sulfamide derivatives as 11β-hydroxysteroid dehydrogenase 1 inhibitors” (ACS Med Chem Lett, 2012).

Converted amounts (≈) assume the structure as drawn.

11-beta-hydroxysteroid dehydrogenase 1 (Homo sapiens, UniProt P28845), sequence (P28845 whole entry): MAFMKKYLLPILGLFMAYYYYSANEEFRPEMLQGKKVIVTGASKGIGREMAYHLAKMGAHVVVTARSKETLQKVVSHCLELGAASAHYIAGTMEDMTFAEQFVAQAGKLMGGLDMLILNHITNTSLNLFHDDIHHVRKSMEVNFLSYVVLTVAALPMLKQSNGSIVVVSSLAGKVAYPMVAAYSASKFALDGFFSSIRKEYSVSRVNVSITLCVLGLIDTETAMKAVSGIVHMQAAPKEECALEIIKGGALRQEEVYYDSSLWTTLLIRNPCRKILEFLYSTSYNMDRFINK
11-beta-hydroxysteroid dehydrogenase 1 (Mus musculus, UniProt P50172), sequence (P50172 whole entry): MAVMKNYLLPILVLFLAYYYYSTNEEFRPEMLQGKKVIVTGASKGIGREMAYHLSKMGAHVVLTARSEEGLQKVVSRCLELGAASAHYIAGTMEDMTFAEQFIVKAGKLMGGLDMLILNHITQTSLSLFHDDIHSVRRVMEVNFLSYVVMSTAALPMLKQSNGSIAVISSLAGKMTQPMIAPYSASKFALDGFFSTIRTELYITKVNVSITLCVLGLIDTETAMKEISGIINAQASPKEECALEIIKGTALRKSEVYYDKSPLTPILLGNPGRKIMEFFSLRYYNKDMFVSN
Cytochrome P450 3A4, sequence (P08684 whole entry): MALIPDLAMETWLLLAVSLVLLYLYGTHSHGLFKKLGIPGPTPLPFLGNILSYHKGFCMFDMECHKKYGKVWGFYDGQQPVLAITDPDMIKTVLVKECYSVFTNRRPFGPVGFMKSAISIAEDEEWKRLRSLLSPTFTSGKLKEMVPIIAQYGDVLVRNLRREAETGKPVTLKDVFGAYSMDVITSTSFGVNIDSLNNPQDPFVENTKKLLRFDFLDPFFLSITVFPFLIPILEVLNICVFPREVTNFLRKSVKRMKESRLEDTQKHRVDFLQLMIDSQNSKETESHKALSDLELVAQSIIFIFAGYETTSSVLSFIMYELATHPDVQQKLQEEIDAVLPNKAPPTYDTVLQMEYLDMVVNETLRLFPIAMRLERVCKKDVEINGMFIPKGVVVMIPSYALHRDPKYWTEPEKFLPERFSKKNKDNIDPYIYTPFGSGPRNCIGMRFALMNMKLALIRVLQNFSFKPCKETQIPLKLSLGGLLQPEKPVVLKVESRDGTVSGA
Cytochrome P450 2C19, sequence (P33261 whole entry): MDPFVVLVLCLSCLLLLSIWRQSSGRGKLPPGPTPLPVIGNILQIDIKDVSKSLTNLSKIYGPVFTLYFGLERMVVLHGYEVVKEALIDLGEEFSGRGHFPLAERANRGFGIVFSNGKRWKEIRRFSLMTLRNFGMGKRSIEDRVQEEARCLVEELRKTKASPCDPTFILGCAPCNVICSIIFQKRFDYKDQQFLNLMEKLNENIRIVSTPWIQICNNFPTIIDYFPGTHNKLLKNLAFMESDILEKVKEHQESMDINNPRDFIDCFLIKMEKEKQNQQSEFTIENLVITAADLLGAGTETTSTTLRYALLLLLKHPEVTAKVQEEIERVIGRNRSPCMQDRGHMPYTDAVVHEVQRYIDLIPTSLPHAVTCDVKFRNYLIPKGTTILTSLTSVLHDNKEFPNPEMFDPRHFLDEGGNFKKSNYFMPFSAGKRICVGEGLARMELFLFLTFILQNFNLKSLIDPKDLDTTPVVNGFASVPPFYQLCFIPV
Cytochrome P450 2C9, sequence (P11712 whole entry): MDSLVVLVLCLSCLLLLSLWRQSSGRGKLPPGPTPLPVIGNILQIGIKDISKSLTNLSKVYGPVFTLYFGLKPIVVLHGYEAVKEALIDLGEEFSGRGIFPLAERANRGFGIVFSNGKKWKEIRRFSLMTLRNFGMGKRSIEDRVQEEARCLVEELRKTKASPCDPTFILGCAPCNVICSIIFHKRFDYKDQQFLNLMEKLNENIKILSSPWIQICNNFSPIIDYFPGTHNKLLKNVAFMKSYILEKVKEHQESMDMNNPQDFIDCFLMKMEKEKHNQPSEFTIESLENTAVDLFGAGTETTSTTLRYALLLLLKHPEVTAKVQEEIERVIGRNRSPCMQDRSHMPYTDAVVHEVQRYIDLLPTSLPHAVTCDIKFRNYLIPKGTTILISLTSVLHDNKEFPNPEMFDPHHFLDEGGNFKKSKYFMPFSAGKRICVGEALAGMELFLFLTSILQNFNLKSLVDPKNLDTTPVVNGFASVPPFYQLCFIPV
Cytochrome P450 2D6, sequence (P10635 whole entry): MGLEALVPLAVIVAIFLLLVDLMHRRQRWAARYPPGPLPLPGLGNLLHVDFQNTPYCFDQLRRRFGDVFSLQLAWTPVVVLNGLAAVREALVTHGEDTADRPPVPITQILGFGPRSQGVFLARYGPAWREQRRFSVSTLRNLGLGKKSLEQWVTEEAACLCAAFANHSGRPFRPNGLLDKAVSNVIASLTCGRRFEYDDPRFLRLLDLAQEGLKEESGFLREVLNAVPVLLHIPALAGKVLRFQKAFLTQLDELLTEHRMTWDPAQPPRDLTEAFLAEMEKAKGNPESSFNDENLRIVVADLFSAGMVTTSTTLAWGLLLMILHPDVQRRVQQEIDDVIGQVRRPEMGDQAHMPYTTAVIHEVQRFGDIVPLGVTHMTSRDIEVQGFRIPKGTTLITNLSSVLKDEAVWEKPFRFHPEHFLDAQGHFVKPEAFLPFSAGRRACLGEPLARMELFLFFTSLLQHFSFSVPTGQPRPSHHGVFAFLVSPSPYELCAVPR

Consider `O=C(O)CN1CCCN(c2ccccc2)S1(=O)=O`, for which the IC50 (commonly the midpoint of a concentration-inhibition curve) in [1] (cho-k1) is recorded as “Not Active”.

Consider `NC(=O)[C@]12CC3CC(C1)[C@@H](NC(=O)CN1CC4(CC4)CN(c4c(Cl)cc(Cl)cc4Cl)S1(=O)=O)C(C3)C2`, for which the IC50 was 5 nM in [1] (read-out: IC50) and 23 nM in [3]. Besides, 20 mg/kg produced 39.6% inhibition in vivo with Mus musculus [2].

For the compound `NC(=O)[C@]12CC3CC(C1)[C@@H](NC(=O)CN1CCCCN(c4c(Cl)cc(Cl)cc4Cl)S1(=O)=O)C(C3)C2`, the IC50 in data set [1] (read-out: IC50) and in data set [3] was 1 nM throughout. The inhibition in vivo (in general, the drop in the measured response relative to a control, in per cent) at 20 mg/kg in the data set on Mus musculus [2] was found to be 59.9%; in the data set on Mus musculus [4], 51.4%. In addition, the remaining at 0.5 h turned out to be 26% in data set [5] and 40% in [6].

Turning to `NC(=O)[C@]12CC3CC(C1)[C@@H](NC(=O)CN1CCN(c4c(Cl)cc(Cl)cc4Cl)S1(=O)=O)C(C3)C2`, the IC50 in data set [1] (read-out: IC50) is 187 nM; in data set [3], 409 nM.

Turning to `CC1CN(CC(=O)N[C@H]2C3CC4CC2C[C@](C(N)=O)(C4)C3)S(=O)(=O)N(c2c(Cl)cc(Cl)cc2Cl)C1` (mixture of isomers), the results for the half-life in data set [7] and in [24] were 3.4 h and 3.8 h, respectively. Moreover, in data set [8], the remaining at 0.5 h, 10 µM turned out to be 100%. Moreover, the INH at Cytochrome P450 3A4, at Cytochrome P450 2C19, on Cytochrome P450 2D6, at Cytochrome P450 2C9 and at Cytochrome P450 1A2 was above 100 µM throughout. For the same compound, the inhibition – broadly, the percentage by which the read-out fell short of the control – was “Dose-dependent effect” with Mus musculus [9] and 20% in data set [16]. Moreover, the IC50 in data set [1] (read-out: IC50) is 1 nM; in data set [3], 2 nM. For the same compound, the inhibition in vivo at 20 mg/kg with Mus musculus [2] came to 95.9%. For the same compound, the bioavailability (usually dose-corrected exposure relative to a reference, in per cent) in data set [10] was found to be 68.8%. In the data set with Mus musculus [11], the inhibition in vivo at 5 mg/kg was determined as 90.4%. For the same compound, the inhibition in vivo at 10 mg/kg worked out at 81% in the data set on Cynomolgus monkey [12], 83% in the data set with Cynomolgus monkey [13], 90.7% with Mus musculus [20] and 87% in the data set on Cynomolgus monkey [21]. Besides, the concentration in solution in data set [14] (solubility) came to 361 µM (≈ 204 µg/mL). Also, the Cmax (usually the highest concentration seen after dosing) in data set [15] is 3100 ng/mL; in data set [23], 6400 ng/mL. The remaining at 0.5 h in [5] was 78%; in data set [6] it was 93%. For the same compound, the figures for the AUC in [17] and in [19] were 15700 ng·h/mL and 35600 ng·h/mL, respectively. This compound also had an inhibition in vivo at 1 mg/kg in the data set with Mus musculus [18] of 76.6%. Besides, the CL/F – broadly, clearance divided by bioavailability, as obtained after extravascular dosing – in data set [22] was 11.7 mL/min/kg.

On to `C=C1CN(CC(=O)N[C@H]2C3CC4CC2C[C@](C(N)=O)(C4)C3)S(=O)(=O)N(c2c(Cl)cc(Cl)cc2Cl)C1`, for which the IC50 amounted to 14 nM in data set [1] (read-out: IC50) and 8 nM in [3]. In the data set with Mus musculus [2], this compound came in with an inhibition in vivo at 20 mg/kg of 82.1%.

With `NC(=O)[C@]12CC3CC(C1)[C@@H](NC(=O)CN1CCCN(c4cccc(F)c4)S1(=O)=O)C(C3)C2`, the results for the IC50 in [1] (read-out: IC50) and in [3] were 50 nM and 140 nM, respectively.

In the case of `NC(=O)[C@]12CC3CC(C1)[C@@H](NC(=O)CN1CCCN(c4c(Cl)cc(Cl)cc4Cl)S1(=O)=O)C(C3)C2`, the IC50 in data set [1] (read-out: IC50) was 1 nM; in [3], 4 nM. Also, the inhibition in vivo at 20 mg/kg with Mus musculus [2] amounted to 92.1%; with Mus musculus [4], 83.7%. The remaining at 0.5 h in data set [5] stood at 57%; in data set [6], 61%.
